# High-throughput results: PubChem BioAssay, several laboratories
# NTR1 ag = activates human neurotensin receptor 1; P30989; NTR1-U2OS beta-arrestin-GFP spot imaging, agonist mode; activation, % at 20 µM; 330,000 tested, 0.17% active; AID 493036;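 active = activation at or above 40% of the spot to cytoplasm intensity ratio, with at least 20 cells analyzed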;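 note: 0% = DMSO without peptide and 100% = 100 nM NTR1 peptide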
# NOD2-RIPK2 inh = NOD2-RIPK2 protein interaction inhibition; O43353; CHO BLA complementation NOD2-RIPK2, CCF4 ratio; inhibition, % at 4.98 µM; 360,000 tested, 0.38% active; in the data active = inhibition above about 21%;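 note: 0% = vehicle only and 100% = reference blocker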
# Target sequence (O43353 whole entry, looked up): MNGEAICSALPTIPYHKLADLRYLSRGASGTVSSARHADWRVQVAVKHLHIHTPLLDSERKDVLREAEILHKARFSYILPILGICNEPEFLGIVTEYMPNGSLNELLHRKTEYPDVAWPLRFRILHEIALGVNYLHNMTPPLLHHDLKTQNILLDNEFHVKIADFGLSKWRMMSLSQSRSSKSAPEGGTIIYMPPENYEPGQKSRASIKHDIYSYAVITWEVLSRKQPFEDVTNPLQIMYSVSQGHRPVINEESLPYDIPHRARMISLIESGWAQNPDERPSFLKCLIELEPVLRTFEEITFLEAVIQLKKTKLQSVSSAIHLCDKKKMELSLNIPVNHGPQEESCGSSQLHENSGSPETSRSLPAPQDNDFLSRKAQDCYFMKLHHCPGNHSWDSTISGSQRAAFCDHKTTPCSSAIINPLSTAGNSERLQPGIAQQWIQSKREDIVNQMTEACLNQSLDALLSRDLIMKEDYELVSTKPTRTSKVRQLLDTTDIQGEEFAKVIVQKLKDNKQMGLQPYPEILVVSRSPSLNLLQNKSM
# MC4R antagonist = blocks human MC4R cAMP signaling; MC4R-expressing cells, MTII-stimulated cAMP, LANCE TR-FRET; 360,000 tested, 0.48% active; inhibition, % at 6.5 µM;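 active = inhibition above its plate's cutoff, the mean of tested wells on that plate plus 3 SD, cut at about 29% in these data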;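 note: 0% = Melanotan II alone and 100% = Melanotan II plus saturating MCL0020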
#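 Material: U2OS-MC4R stable cell line | Reagent: Melanotan II challenge after compound preincubation | Doses: One concentration, 6.5 µM nominal | Incubation: 30-min compound preincubation, 1-h Melanotan II challenge, 1-h detection, room temperature | Signal: TR-FRET cAMP assay | Replicates: One well per compound, no replicates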
# MC4R barr agon = activates human MC4R beta-arrestin recruitment | 360,000 tested, 0.98% active | U2OS MC4R beta-arrestin complementation, luminescence; percent of melanotan II response, DMSO zero | P32245 | AID 540308 | activation, % at 8.9 µM;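 active = activation above a per-plate cutoff, the mean activation of sample wells on that plate plus 3 SD, cut at about 8% in these data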
# TLR4-MyD88 BLA = blocks binding of human TLR4 to MyD88; HeLa CL3-4 TLR4/MyD88 BLA complementation, FRET ratio; inhibition, % at 8.4 µM; O00206+Q99836; 200,000 tested, 0.18% active; in the data active = inhibition above about 25%;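 note: 0% = vehicle and 100% = reference inhibitor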
# TLR9-MyD88 inh = inhibitors of human TLR9-MyD88 binding | Q9NR96+Q99836 | CHO BLA complementation TLR9-MyD88, CCF4 FRET ratio | inhibition, % at 4.98 µM | 340,000 tested, 0.21% active | AID 504734;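 active = inhibition above the mean over all tested compounds plus 3 SD, cut at about 21% in these data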;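 note: 0% = DMSO only wells and 100% = clavulanate BLA inhibitor control wells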
# TLR4-MyD88 conf = TLR4-MyD88 interaction inhibition confirmed. HeLa CL3-4 BLA complementation, CCF4 FRET ratio. AID 941. 350 tested, 50% active. shares compounds with TLR4-MyD88 BLA. inhibition, % at 8.4 µM;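 active = mean inhibition across three repeat runs above about 25% carried over from the earlier screen, limit read from the data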;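 note: plate controls were DMSO only for no effect and clavulanic acid blocking BLA at full dose for full effect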
# BLA inhibitor ct = counter-screen for TLR4-MyD88 inhibitors: beta-lactamase reporter inhibitors. AID 1237. inhibition, % at 8.4 µM. 350 tested, 63% active. HeLa BLA reporter, CCF4 FRET ratio. shares compounds with TLR4-MyD88 BLA;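 active = mean inhibition over three repeats above about 26% taken from the earlier screen, limit read from the data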;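 note: HeLa cells stably expressing beta-lactamase reporter as counterscreen for TLR4-MyD88 inhibitors; 0% = DMSO and 100% = clavulanic acid full inhibition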
# * marks the source's active call; other numbers are inactive results; · = no result given. Sampled rows, rich in hits. Any-hit rate of the full collection: about 1.9%.
SMILES,NTR1 ag,NOD2-RIPK2 inh,MC4R antagonist,MC4R barr agon,TLR4-MyD88 BLA,TLR9-MyD88 inh,others
COc1cccc(C2=CC(c3ccccc3)n3ncnc3N2)c1 (stereo not drawn),0,·,·,·,10,·,
CCOC(=O)[C@]12CCC=C1N(Cc1cccc3ccccc13)C(=O)[C@H](CC(=O)N1CCOCC1)C2,·,-5,·,·,·,·,
Cc1nc2ccccc2c(=O)n1NC(=O)c1c(F)cccc1F,-1,3,0,-1,·,-11,
FC(F)(F)c1ccc(Cl)c(NC(=S)N/N=C/c2ccccc2C(F)(F)F)c1,5,-6,7,1,-11,0,
Cc1cc(C)n2nc(N)c(N=Nc3ccccc3)c2n1,2,3,-25,-2,·,-4,
COC(=O)c1ccc(-n2c(C)cc(C(=O)CCl)c2C)cc1,4,3,-24,-5,25*,-2,TLR4-MyD88 conf=20;BLA inhibitor ct=-6
COc1ccc(C2Nc3ccccc3C(=O)N2c2ccc(F)cc2)cc1CSc1ccccn1 (stereo not drawn),19,-7,-3,33*,-7,5,
CC(C)(C)c1ccc(C(=S)N2CCN(c3ccccc3)CC2)cc1,1,4,10,9.0*,·,-1,
COc1ccc(-c2ccc3c(N)c(C(=O)c4ccc(OC)c(OC)c4)sc3n2)cc1,3,18,-15,0,27*,9,TLR4-MyD88 conf=23;BLA inhibitor ct=45*
CCCCCCSc1cc(-c2nc3cc(C)ccn3c2NCCCC)ccc1OC,7,-6,1,-1,·,-6,
CCOC(=O)c1ccoc1CSCc1ccc(C(=O)OC)o1,1,-2,22,0,27*,0,TLR4-MyD88 conf=-4;BLA inhibitor ct=-4
C=CCNCC(=O)N1N=C(c2ccc3ccccc3c2)CC1c1ccc(OC)cc1 (stereo not drawn),19,-8,-4,8.9*,3,-2,
COc1cc2c3nnc(-c4ccc(F)cc4)c-3cn(Cc3ccccc3F)c2cc1OC,·,20,2,12*,62*,20,TLR4-MyD88 conf=44*;BLA inhibitor ct=84*
COc1ccc(N2CCN(c3ccc(NC(=O)C4CCCCC4)cc3C#N)CC2)cc1,0,12,-10,2,2,3,
CCS(=O)(=O)Nc1ccc(-c2nnc(SCC(=O)OC)o2)cc1,1,-1,19,0,7,-8,
CCCCC(=O)N(C)c1c(C)nc2ccc(C(=O)Nc3cccc(OC)c3)cn12,·,-7,4,1,·,·,
O=C(Cn1cc(/C=C\[N+](=O)[O-])c2ccccc21)Nc1ccccc1,47*,1,-9,-3,·,7,
COc1ccccc1Cc1c(-c2ccc(F)cc2)nc2ccc(Cl)cn12,·,0,·,·,·,·,
O=Cc1c(NCc2ccccc2Cl)c2ccccc2[nH]c1=O,1,6,-4,0,·,-4,
CCn1c(SCC(=O)Nc2ccc(Cl)cc2)nc2nc3c(cc2c1=O)CCCC3,12,10,12,0,4,-7,
CN(CC1CCCO1)S(=O)(=O)c1ccc(C(=O)Nc2nccs2)cc1 (stereo not drawn),1,-8,10,-1,·,-7,
Cc1nnc(NC(=O)c2sc3nc(-c4cccs4)cc(C(F)(F)F)c3c2N)s1,-1,9,-5,0,1,11,
C=CCn1c(=O)c2ccc(C(=O)NCc3ccccc3)cc2n(Cc2cccc(Cl)c2)c1=O,1,-32,-30,9.5*,-10,4,
Nc1nc2ccccc2cc1C(=O)NCc1ccc(-c2ccccc2)cc1,·,-8,·,·,·,·,
CC(=O)c1ccc(N2CCN(C(=O)CNC(=O)c3ccc(Br)o3)CC2)cc1,·,-1,1,-2,·,5,
SMILES,NTR1 ag,NOD2-RIPK2 inh,MC4R antagonist,MC4R barr agon,TLR4-MyD88 BLA,TLR9-MyD88 inh,others
O=C(Nc1cnn(Cc2ccc(F)cc2)c1)c1cc2nc(-c3ccco3)cc(C(F)(F)F)n2n1,5,4,4,9.2*,-14,-9,
CN(C)c1ccc(/C=C/C(O)=C2/C(=O)N(C)C3(C)CC2c2ccccc2O3)cc1 (stereo not drawn),·,·,·,·,49*,·,TLR4-MyD88 conf=35*;BLA inhibitor ct=68*
O=C(CSc1c(F)c(F)cc(F)c1F)Nc1ccc(C2SCCS2)cc1,2,-8,6,8.5*,·,-1,
N#CCOC(=O)[C@H](Cc1c[nH]c2ccccc12)NS(=O)(=O)c1ccc(Cl)cc1,2,-14,34*,1,·,-15,
Cn1cnnc1SCC(=O)Nc1sc2c(c1C#N)CCCCC2,0,-5,2,-1,-5,1,
O=C(CSc1nnc(CCCOc2ccc(Cl)cc2Cl)o1)Nc1ccc(C(=O)O)cc1,0,-4,5,-3,-9,4,
CCOC(=O)c1c2ccc(OCC(=O)N/N=C/c3ccc(C)cc3)cc2n2ccccc12,19,17,-2,1,38*,8,TLR4-MyD88 conf=48*;BLA inhibitor ct=17
CCOc1ccc(C(C)(C)C)cc1S(=O)(=O)N1CCOCC1,0,-8,5,-1,27*,-2,TLR4-MyD88 conf=0;BLA inhibitor ct=-2
c1ccc(-c2cn3nc(-c4ccccc4)c(-c4ccccc4)nc3n2)cc1,-1,3,-2,-1,52*,1,TLR4-MyD88 conf=43*;BLA inhibitor ct=73*
CC(C)c1ccc(-c2nn(-c3ccccc3)cc2C2C(C#N)=C(N)OC3=C2C(=O)CC(C)(C)C3)cc1 (stereo not drawn),1,3,8,-1,9,0,
OCCNCC(O)Cn1c2ccccc2c2ccccc21 (stereo not drawn),1,-9,-1,-3,-8,-4,
Cc1[nH]n(-c2ccccc2)c(=O)c1C(C[N+](=O)[O-])c1ccc(Br)cc1 (stereo not drawn),17,8,-5,2,9,-6,
O=c1cc(-c2ccccc2Cl)oc2c([N+](=O)[O-])c(O)cc(O)c12,4,-1,8,-1,-12,-2,
CCOc1ccc(C2C=C(c3ccc(F)cc3)Nc3ncnn32)cc1 (stereo not drawn),2,7,-5,-2,26*,7,TLR4-MyD88 conf=24;BLA inhibitor ct=53*
COc1ccc(C)c2sc(N(CCN(C)C)C(=O)/C=C/c3cccs3)nc12,26,13,-2,29*,·,2,
O=C(Nc1cccc([N+](=O)[O-])c1)c1ccc(CSc2ccccc2)cc1,3,-4,4,15*,8,-5,
CC(=O)C1=C(C)NC(SCC(=O)c2ccc(-c3ccccc3)cc2)=C(C#N)C1c1cccnc1 (stereo not drawn),4,·,·,·,31*,·,TLR4-MyD88 conf=20;BLA inhibitor ct=36*
NC(Cc1ccccc1)c1csc(Nc2ccc(C(F)(F)F)cn2)n1 (stereo not drawn),·,1,2,5,·,·,
